Assay results reported in ChEMBL document CHEMBL4665845, “CRISPR-Cas9 Genome-Wide Knockout Screen Identifies Mechanism of Selective Activity of Dehydrofalcarinol in Mesenchymal Stem-like Triple-Negative Breast Cancer Cells” (2020).
Active and inactive are the calls of the source. The rule behind the calls is not given here.

Key:
MDA-MB-231 [1] = assay: Cytotoxicity against human MDA-MB-231 cells assessed as reduction in cell viability at 0.03 to 3 uM after 48 hrs by SRB assay; type: functional, cell-based; settings: dose microM 0.03-3, time 48.0 hrs
MDA-MB-453 [2] = assay: Cytotoxicity against human MDA-MB-453 cells assessed as reduction in cell viability at 0.03 to 3 uM after 48 hrs by SRB assay; type: functional, cell-based; settings: dose microM 0.03-3, time 48.0 hrs
BT-549 = assay: Growth inhibition of human BT-549 cells after 48 hrs by SRB assay; type: functional
Homo sapiens [3] = species on record: Homo sapiens; assay: Selectivity index, ratio of TGI for growth inhibitor of human BT-549 to TGI for growth inhibitor of human MDA-MB-231; type: functional
MDA-MB-231 [4] = assay: Growth inhibition of human MDA-MB-231 cells after 48 hrs by SRB assay; type: functional
Outline: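 Cells were exposed to compound for 48 h, and growth was read by sulforhodamine B staining. TGI (total growth inhibition concentration, μM) was taken from concentration–response curves, n = 3, means ± SEM. MDA-MB-231 cells were grown in IMEM with 10% FBS at 37 °C in 5% CO2.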

Homo sapiens [5] = species on record: Homo sapiens; assay: Selectivity index, ratio of LC50 for growth inhibitor of human MDA-MB-453 to LC50 for growth inhibitor of human MDA-MB-231; type: functional
Outline: (§1)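 Selectivity index is the LC50 of the named TNBC line divided by the LC50 in MDA-MB-231 cells.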

MDA-MB-468 = assay: Growth inhibition of human MDA-MB-468 cells after 48 hrs by SRB assay; type: functional
MDA-MB-157 = assay: Growth inhibition of human MDA-MB-157 cells after 48 hrs by SRB assay; type: functional
Homo sapiens [6] = species on record: Homo sapiens; assay: Selectivity index, ratio of LC50 for growth inhibitor of human MDA-MB-468 to LC50 for growth inhibitor of human MDA-MB-231; type: functional; outline: as §1
Homo sapiens [7] = species on record: Homo sapiens; assay: Selectivity index, ratio of LC50 for growth inhibitor of human BT-549 to LC50 for growth inhibitor of human MDA-MB-231; type: functional; outline: as §1
HCC1806 = assay: Growth inhibition of human HCC1806 cells after 48 hrs by SRB assay; type: functional
Homo sapiens [8] = species on record: Homo sapiens; assay: Selectivity index, ratio of LC50 for growth inhibitor of human […] to LC50 for growth inhibitor of human MDA-MB-231; type: functional; outline: as §1
Homo sapiens [9] = species on record: Homo sapiens; assay: Selectivity index, ratio of LC50 for growth inhibitor of human MDA-MB-157 to LC50 for growth inhibitor of human MDA-MB-231; type: functional; outline: as §1
MDA-MB-453 [10] = assay: Growth inhibition of human MDA-MB-453 cells after 48 hrs by SRB assay; type: functional
[11] = read-out: LC50 (the source's name)

`CN(CCOc1ccc(CC2SC(=O)NC2=O)cc1)c1ccccn1` (stereo not drawn) was tested, and the Activity (MDA-MB-231 [1]) was “inactive” and the Activity (MDA-MB-453 [2]) was “inactive”.
For `C=CCCCCC(O)/C=C/C#CC#C[C@@H](O)C=C` (mixture of isomers), the TGI (BT-549) was 4.2 µM, the Selectivity Index (Homo sapiens [3]) was 12 and the TGI (MDA-MB-231 [4]) was 0.36 µM.
`C=CCCC/C=C\CC#CC#CC(O)C=C` (mixture of isomers) was tested, and the TGI (BT-549) was 2.4 µM, the Selectivity Index (Homo sapiens [3]) was 4.9 and the TGI (MDA-MB-231 [4]) was 0.49 µM.
Work on `C=CCCCCC/C=C\CC#CC#CC(O)CC` (stereo not drawn) yielded a TGI (BT-549) of 7 µM, a Selectivity Index (Homo sapiens [3]) of 2.1 and a TGI (MDA-MB-231 [4]) of 3.3 µM.
`C=C[C@@H](O)C#CC#C[C@@H](O)/C=C\CCCCCCC` [FALCARINDIOL] showed a TGI (BT-549) of 9 µM, a Selectivity Index (Homo sapiens [3]) of 1.5 and a TGI (MDA-MB-231 [4]) of 6 µM.
In the case of `C=C[C@@H](O)C#CC#CC/C=C\CCCCCCC`, the TGI (BT-549) is reported as 9 µM, the Selectivity Index (Homo sapiens [3]) is reported as 1.5 and the TGI (MDA-MB-231 [4]) is reported as 6 µM.
`C=CCCCCCC(O)/C=C/C#CC#CC(O)CC` (mixture of isomers) showed a TGI (BT-549) of over 5 µM and a TGI (MDA-MB-231 [4]) of 4.3 µM.
`C=CCCCCC/C=C\CC#CC#C[C@@H](O)C=C` gave a RatioLC50 (Homo sapiens [5]) of over 29, a GI50 (MDA-MB-468) of 850 nM and a TGI (MDA-MB-468) of 2000 nM. The CC50 (MDA-MB-468; [11]) was 4.4 µM, the GI50 (MDA-MB-157) was 59 nM and the TGI (MDA-MB-157) was 130 nM. It also gave a CC50 (MDA-MB-157; [11]) of 290 nM, a RatioLC50 (Homo sapiens [6]) of 26 and a GI50 (BT-549) of 220 nM. The TGI (BT-549) was 0.42 µM, the CC50 (BT-549; [11]) was 900 nM and the RatioLC50 (Homo sapiens [7]) was 5.3. The GI50 (HCC1806) was 300 nM, the TGI (HCC1806) was 540 nM and the CC50 (HCC1806; [11]) was 1200 nM. The Selectivity Index (Homo sapiens [3]) was 7.3, the RatioLC50 (Homo sapiens [8]) was 7.1 and the RatioLC50 (Homo sapiens [9]) was 1.7. It also gave a GI50 (MDA-MB-453 [10]) of 2800 nM, a TGI (MDA-MB-453 [10]) of over 5 µM and a CC50 (MDA-MB-453 [10]; [11]) of over 5 µM. It also gave a GI50 (MDA-MB-231 [4]) of 51 nM, a TGI (MDA-MB-231 [4]) of 0.089 µM and a CC50 (MDA-MB-231 [4]; [11]) of 170 nM.
